HIV Env fusion = HIV envelope-mediated fusion inhibition | HeLa-JRFL Env/CEM21 cell fusion, luciferase | inhibition, % at 12.3 µM | 360,000 tested, 1.1% active | AID 651610;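 active = mean replicate inhibition score of at least 50 and every replicate individually at or above 50; inconclusive = only one of the two criteria met; inactive = mean below 50 and not all replicates reaching 50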;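 note: 0% = plate neutral controls and 100% = maraviroc near 300 nM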
SR-BI HDL uptake = blocks mouse SR-BI lipid uptake from DiI-HDL | Q61009 | inhibition, % at 12.5 µM | ldlA[mSR-BI] CHO cells, DiI-HDL uptake fluorescence, 3 h | 320,000 tested, 0.96% active | AID 488896;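 active = mean replicate inhibition of at least 70% and a set share of replicates each scoring 70 or more; inconclusive = meets just one of the two criteria; inactive = fails both criteria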;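 note: 0% = median of neutral control wells and 100% = median of positive control wells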
PglD inh = inhibitors of Campylobacter jejuni PglD acetyltransferase; inhibition, % at 12.5 µM; purified PglD enzyme, DTNB colorimetric CoA detection; 360,000 tested, 0.098% active; in the data active = inhibition above about 16%, passing the limit was not always enough; inconclusive = no clear call, values can overlap the other calls
Glyco luc inh = blocks N-linked glycosylation in D54 reporter cells; D54 ERlucT glycosylation luciferase reporter, 24 h; percent of 100 nM tunicamycin response; reporter increase, % at 12.5 µM; 360,000 tested, 0.23% active; AID 588692;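 active = mean luciferase reporter signal, scaled so untreated is 0 and the glycosylation-blocking control 100, at or above a set limit in every replicate; inconclusive = mean reaches the limit but not every replicate does; inactive = mean below the limit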;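 note: luciferase carries N-glycosylation sites so blocking glycosylation raises the light; 0% = median of neutral control wells and 100% = median of 100 nM tunicamycin wells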
Rtt109 Vps75 = inhibitors of Candida albicans Rtt109/Vps75 histone acetyltransferase; purified Rtt109/Vps75, ThioGlo CoA-SH fluorescence, 4 h; Q5AAJ8; AID 540336; inhibition, % at 34.9 µM; 330,000 tested, 0.16% active;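 active = inhibition of at least 50% in every replicate; inconclusive = best replicate reaches 50% inhibition but some replicates fall short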
Target sequence (Q5AAJ8 whole entry, looked up): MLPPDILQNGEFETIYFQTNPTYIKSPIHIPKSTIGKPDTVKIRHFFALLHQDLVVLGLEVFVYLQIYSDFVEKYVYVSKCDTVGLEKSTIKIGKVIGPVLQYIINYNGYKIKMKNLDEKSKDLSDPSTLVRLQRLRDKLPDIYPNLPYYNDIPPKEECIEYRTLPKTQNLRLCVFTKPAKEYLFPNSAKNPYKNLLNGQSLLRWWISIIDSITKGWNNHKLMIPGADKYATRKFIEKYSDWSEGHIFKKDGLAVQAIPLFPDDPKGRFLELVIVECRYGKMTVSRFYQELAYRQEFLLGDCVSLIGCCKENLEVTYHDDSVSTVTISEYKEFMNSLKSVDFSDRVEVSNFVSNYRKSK
SR-BI DiI-HDL act = enhances SR-BI lipid uptake from DiI-HDL. CHO ldlA[mSR-BI] cells, DiI-HDL uptake fluorescence, 3 h; 100 = double the neutral-control signal. activation, % at 12.5 µM. 320,000 tested, 0.096% active;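 active = mean replicate activation of at least 60% and every replicate at or above 60%; inconclusive = mean or all-replicate condition met, but not both; inactive = mean below 60% and not all replicates reaching 60%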;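 note: 0% = median plate neutral-control signal and 100% = twice that signal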
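system = CHO ldlA[mSR-BI] cells, LDL receptor-null, SR-BI overexpressing | medium = Ham's F12 with 0.5% BSA, HEPES 25 mM, pH 7.4 | probe or stimulus = DiI-HDL 10 µg/mL | compound dosing = single-point compound dose | incubation = compound exposure 3 h, 37 °C | technique = DiI fluorescence, bottom read | read-out = cell-associated DiI fluorescence as measure of HDL uptake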
Starred values were filed as active, the others as inactive; i = inactive; ? = inconclusive; . = no result given; [ ] = another dose, or the depositor's remark. In the library only some 1.9% were active in any assay of this set; here they are far more common.

SMILES	HIV Env fusion	SR-BI HDL uptake	PglD inh	Glyco luc inh	Rtt109 Vps75	SR-BI DiI-HDL act
Cc1oc(-c2ccccc2F)nc1CS(=O)CC(=O)NC1CCCC1 (centres undefined)	3	85*	.	1	1	-85
CC1C/C(=C/c2ccncc2)C(=O)/C(=C/c2ccncc2)C1 (centres undefined)	81*	.	2	-22	0	.
CCCCCn1c(=O)c(-c2nc3ccccc3[nH]2)c(O)c2ccccc21	-14	95*	.	1	-20	-95
COc1ccc(N2C(S)=C(C#N)C(=O)NC2c2ccc(OC)c(OC)c2)cc1 (centres undefined)	4	6	.	1	110*	-6
CCCc1[nH]nc2c1C(Cc1ccccc1)C(C#N)=C(N)O2 (centres undefined)	64*	-4	2	-3	12	4
COC(=O)C1=C(C)N(Cc2ccc(Cl)cc2)C(=S)NC1c1ccc(Cl)cc1 (centres undefined)	61*	.	.	.	.	.
Cc1ccccc1C(=O)N1CCN(c2ccc(NC(=O)c3cccnc3Cl)cc2)CC1	18	76*	.	-9	3	-76
CC(=O)N(C)C[C@@H]1Oc2ncc(-c3ccc(C)cc3)cc2C(=O)N([C@@H](C)CO)C[C@@H]1C	-4[16.7 µM]	.	-5	.	.	.
COc1ccc(C(=O)Nc2ccc(NC(=O)c3cccc(OC)c3)cn2)cc1	3	62	5	-2	1	-63
Cc1ccc2c(C)nc(Nc3nc(CSc4nnnn4-c4ccccc4)cc(=O)[nH]3)nc2c1	70*	-6	.	-11	-1	6
C[C@@H]1CN([C@H](C)CO)C(=O)c2cc(NS(=O)(=O)c3ccc(F)cc3)ccc2O[C@@H](C)CCCCO[C@H]1CN(C)Cc1ccccc1	3[16.7 µM]	.	-3	.	.	.
CC(=O)NNc1[nH]c2c(c(=O)c1[N+](=O)[O-])c(=O)n(C)c(=O)n2C	5	-68	-3	-1	-4	68*
C[C@H]1CN([C@@H](C)CO)C(=O)Cc2cc(NC(=O)Nc3ccc4c(c3)OCO4)ccc2O[C@H]1CN(C)S(=O)(=O)c1cccs1	92*[16.7 µM]	.	1	.	.	.
COc1cccc2sc3cc(C#Cc4ccccn4)ccc3c(=O)c12	-25	-13	1	0	17	13
COc1ccc(-c2nn(C)c(=O)c3ccccc23)cc1NC(=O)Cn1nc(C)c2ccccc2c1=O	76*	34	-2	3	8	-34
NC(=O)[C@@H]1[C@H]2C(=O)O[C@H](c3ccccc3)[C@H](c3ccccc3)N2[C@H](c2ccc(O)cc2)[C@@]12C(=O)Nc1ccccc12	-6[16.7 µM]	.	-2	.	.	.
CN1CCc2ccccc2Cc2[nH]c3ccccc3c2CC1	71*	-5	0	1	8	5
Cc1ccc(S(=O)(=O)N[C@@H]2CC[C@@H](CCNC(=O)c3ccc4c(c3)OCO4)O[C@H]2CO)cc1	9[16.7 µM]	.	3	.	.	.
Cc1noc(C)c1S(=O)(=O)N(C)C[C@@H]1Oc2ccc(NC(=O)Nc3ccc(C(F)(F)F)cc3)cc2CC(=O)N([C@H](C)CO)C[C@@H]1C	60*[16.7 µM]	.	-1	.	.	.
CCC(=O)N1[C@@H]2c3ccc(/C=C/c4ccccc4)c(=O)n3C[C@@H]2[C@@H](CO)[C@@H]1C(=O)OC	.	.	-1	.	.	.
CCC(/C=C1\Sc2ccc(OC)cc2N1CC)=C\c1sc2ccc(OC)cc2[n+]1CCCS(=O)(=O)[O-]	-5	-15	-5	-4	?	15
CC(C)c1ccc(OCCCN2CCC(C(O)(c3ccccc3)c3ccccc3)CC2)cc1	79*	.	.	.	.	.
CO[C@H]1CN(C)C(=O)c2cc(NS(=O)(=O)c3ccc(Cl)cc3)ccc2OC[C@@H](C)N(C)C[C@@H]1C	61*[16.7 µM]	.	0	.	.	.
O=C1CCCc2c1[nH]c1ccc(Cl)cc21	83*	-3	-3	-1	1	3
Cc1noc(C)c1S(=O)(=O)Nc1ccc2c(c1)C(=O)N([C@@H](C)CO)C[C@@H](C)[C@@H](CN(C)C(=O)c1ccncc1)OCCCC[C@@H](C)O2	-18[16.7 µM]	.	0	.	.	.
SMILES	HIV Env fusion	SR-BI HDL uptake	PglD inh	Glyco luc inh	Rtt109 Vps75	SR-BI DiI-HDL act
C[C@H]1CN([C@@H](C)CO)S(=O)(=O)c2ccc(-c3cccnc3)cc2O[C@@H]1CN(C)Cc1ccccn1	11[16.7 µM]	.	2	.	.	.
O=C(Cc1ccncc1)Nc1ccc2c(c1)[C@@H]1C[C@@H](CC(=O)NC3CCCC3)O[C@H](CO)[C@@H]1O2	10[16.7 µM]	.	-2	.	.	.
COc1ccc(CCn2c(=N)c(C(=O)NC3CCCC3)cc3c(=O)n4cccc(C)c4nc32)cc1	-1	-29	1	3	0	.
CCn1c(SCC(=O)Nc2ccc(OC)c(OC)c2)nnc1-c1cccs1	2	-30	1	-1	1	30
CCC(C)Sc1cc(-c2nc3cc(C)ccn3c2NC2CCCCC2)ccc1OC (centres undefined)	7	45	-4	-9	6	-45
O=C(O)CCC(=O)N1CCN(S(=O)(=O)c2ccc3ccccc3c2)CC1	-11	-9	-2	0	3	9
O=C(NCc1ccco1)c1ccc(S(=O)(=O)N2CCCc3ccccc32)cc1	-13	76*	-1	-2	8	-76
CC(C)(C)n1nnnc1C(c1cccs1)N(Cc1cccnc1)Cc1ccco1 (centres undefined)	53*	-12	5	-1	9	12
COc1ccccc1/C=C1\SC(=S)N(CCC(=O)Nc2cccc(O)c2)C1=O	70*	41	-3	-1	-2	-41
O=C(C[C@@H]1C[C@@H]2c3cc(NC(=O)c4ccc5c(c4)OCO5)ccc3O[C@@H]2[C@H](CO)O1)NCc1ccccn1	-6[16.7 µM]	.	-2	.	.	.
Cc1cc(-c2n[nH]c(=S)n2Cc2ccco2)n(C)n1	-5	-61	-4	5	2	61*
CO[C@H]1CN(C)C(=O)c2cc(NS(=O)(=O)c3cccc(F)c3)ccc2OC[C@H](C)NC[C@@H]1C	8[16.7 µM]	.	-1	.	.	.
C[C@H](NC(=O)C[C@@H]1CC[C@@H](NC(=O)C2CCC2)[C@@H](CO)O1)c1ccccc1	-14[16.7 µM]	.	0	.	.	.
COc1cc2c(cc1OC)C(c1ccccc1)N(C(=O)CSCC(=O)O)CC2 (centres undefined)	-5	-14	.	2	-4	14
C[C@H]1CCCCO[C@H](CN(C)Cc2ccc(C(F)(F)F)cc2)[C@@H](C)CN([C@@H](C)CO)C(=O)c2cc(NS(=O)(=O)c3ccccc3)ccc2O1	-36[16.7 µM]	.	-3	.	.	.
CSCCC(C(=O)N1CC2(C)CC1CC(C)(C)C2)N1C(=O)c2ccccc2C1=O (centres undefined)	34*	-12	1	1	6	12
CCOC(=O)c1c(NC(=S)Nc2cccc(C)c2)sc2c1CC(C)(C)SC2	19	87*	.	1	3	-87
O=C(Nc1cc2c3c(c1)C1CCCC1CN3CC1CCCC21)c1ccccc1 (centres undefined)	40	80*	-2	-3	5	-80
COc1cccc(C2NC(c3cccc(OC)c3O)C(C)C(=O)C2C)c1O (centres undefined)	.	-3	4	1	-5	3
CC(=O)Nc1nc(C)c(-c2csc(Nc3cccc([N+](=O)[O-])c3)n2)s1	.	49	-3	-8	1	-49
C[C@@H]1CCCCO[C@@H](CN(C)Cc2ccccc2)[C@H](C)CN([C@H](C)CO)C(=O)c2cc(NC(=O)Nc3ccc(F)cc3)ccc2O1	-26[16.7 µM]	.	-3	.	.	.

Bioassay records as filed in PubChem.
